Measurements reported in ChEMBL document CHEMBL3621120, “Discovery of ((4-(5-(Cyclopropylcarbamoyl)-2-methylphenylamino)-5-methylpyrrolo[1,2-f][1,2,4]triazine-6-carbonyl)(propyl)carbamoyloxy)methyl-2-(4-(phosphonooxy)phenyl)acetate (BMS-751324), a Clinical Prodrug of p38α MAP Kinase Inhibitor” (J Med Chem, 2015).
In brackets after ≈: the same amount, converted by molar mass.

Tests used:
[1] = Stability in pH 1 solution assessed as half-life at 37 degC; format: physicochemical
[2] = Stability in pH 7.4 solution assessed as half-life at 37 degC; format: physicochemical
[3] = Stability in pH 3.1 solution assessed as half-life at 37 degC; format: physicochemical
[4] = Chemical stability of the compound in acidic pH solution; format: physicochemical
[5] = Chemical stability of the compound in neutral pH solution; format: physicochemical
[6] = target: T1, Liver carboxylesterase (Sus scrofa, UniProt Q29550); assay: Stability assessed as porcine liver esterase-mediated drug degradation by measuring compound remaining level in pH 7.4 potassium phosphate buffer at 10 uM incubated for 0.5 hrs by LC/MS/MS; format: ADME, tissue-based; conditions: pig, read-out: Stability
T1 sequence (Q29550 whole entry): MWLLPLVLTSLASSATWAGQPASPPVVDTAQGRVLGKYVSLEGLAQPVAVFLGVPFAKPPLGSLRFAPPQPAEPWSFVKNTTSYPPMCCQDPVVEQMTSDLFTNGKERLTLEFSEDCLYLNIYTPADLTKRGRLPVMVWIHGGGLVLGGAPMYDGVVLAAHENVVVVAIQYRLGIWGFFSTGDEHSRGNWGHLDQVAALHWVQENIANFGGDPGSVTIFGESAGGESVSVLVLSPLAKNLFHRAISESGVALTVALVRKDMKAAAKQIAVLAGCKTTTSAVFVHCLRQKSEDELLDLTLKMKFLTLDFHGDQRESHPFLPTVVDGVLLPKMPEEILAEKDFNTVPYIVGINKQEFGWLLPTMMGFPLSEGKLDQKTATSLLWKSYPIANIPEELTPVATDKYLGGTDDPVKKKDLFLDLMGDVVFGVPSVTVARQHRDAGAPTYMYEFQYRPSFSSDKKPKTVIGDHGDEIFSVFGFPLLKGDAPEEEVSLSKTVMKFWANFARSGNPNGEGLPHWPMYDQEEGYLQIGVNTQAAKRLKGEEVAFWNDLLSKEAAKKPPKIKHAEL
Outline: (§1)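 Porcine liver esterase with substrate at 10 µM in 89 mM potassium phosphate pH 7.4, 37 °C. Reaction started by adding compound. Aliquots taken at 0, 15, 30 and 60 min and quenched with acetonitrile. After centrifugation at 4 °C, percent remaining quantified by LC/MS/MS.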

[7] = Chemical stability of the compound in pH 7.4 potassium phosphate buffer at 10 uM incubated for 1 hr by LC/MS/MS method; format: physicochemical; conditions: read-out: Stability
Outline: (§2)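 Compound at 10 µM in 89 mM potassium phosphate buffer, pH 7.4, 37 °C, incubated with or without porcine liver esterase; started by compound addition, aliquots at 0, 15, 30, 60 min, acetonitrile added, centrifuged at 4 °C, remaining compound measured by LC/MS/MS.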

[8] = target: T1, Liver carboxylesterase; assay: Stability assessed as porcine liver esterase-mediated drug degradation by measuring compound remaining level in pH 7.4 potassium phosphate buffer at 10 uM incubated for 1 hr by LC/MS/MS; format: ADME, tissue-based; conditions: pig, read-out: Stability; outline: as §1
[9] = Chemical stability of the compound in pH 7.4 potassium phosphate buffer at 10 uM incubated for 0.5 hrs by LC/MS/MS method; format: physicochemical; conditions: read-out: Stability; outline: as §2
[10] = target: T1, Liver carboxylesterase; assay: Stability assessed as porcine liver esterase-mediated drug degradation by measuring compound remaining level in pH 7.4 potassium phosphate buffer at 10 uM incubated for 0.25 hrs by LC/MS/MS; format: ADME, tissue-based; conditions: pig, read-out: Stability; outline: as §1
[11] = tested on: Caco-2; assay: Drug level in apical side of human Caco2 cells incubated at 37 degC for 2 hrs; format: ADME, cell-based; conditions: caco-2, 2 h
Outline: (§3)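 Compounds loaded on apical side of Caco-2 monolayers and incubated at 37 °C for 2 h; prodrug, intermediate and parent measured on apical and basal sides.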

[12] = Chemical stability of the compound in pH 7.4 potassium phosphate buffer at 10 uM incubated for 0.25 hrs by LC/MS/MS method; format: physicochemical; conditions: read-out: Stability; outline: as §2
[13] = Chemical Stability of the compound in pH 1 solution; format: physicochemical; conditions: buffer
[14] = Cmax in Sprague-Dawley rat at 1 mg/kg, po after 24 hrs by LC/MS/MS method; format: ADME, organism-based; design: dose 1 mg/kg, route oral; conditions: in vivo
[15] = Cmax in Sprague-Dawley rat at 10 mg/kg, po after 24 hrs by LC/MS/MS method; format: ADME, organism-based; design: dose 10 mg/kg, route oral; conditions: in vivo
[16] = tested on: Rattus norvegicus; assay: Bioavailability in Sprague-Dawley rat at 100 mg/kg, po after 24 hrs by LC/MS/MS method; format: ADME, organism-based; conditions: in vivo
[17] = tested on: Rattus norvegicus; assay: Inhibition of LPS-induced TNFalpha level in Lewis rat at 0.03 to 10 mg/kg, po dosed 1 hr before LPS challenge and measured 90 mins post LPS challenge by ELISA method; format: functional
Outline: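 Male Lewis rats (200-250 g) dosed orally 1 h before IP injection of 10ug E. coli O111:B4 LPS in 1.0 mL sterile saline; prodrug as suspension in 0.75% Methocel, 0.1% Tween 80, parent in PEG 300, controls given vehicle. Blood taken 90 min after LPS; serum TNF measured by ELISA; ED50 expressed as parent equivalent.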

[18] = AUC in Sprague-Dawley rat at 10 mg/kg, po after 24 hrs by LC/MS/MS method; format: ADME, organism-based; design: time < 24 hr, dose 10 mg/kg, route oral; conditions: in vivo
[19] = tested on: Caco-2; assay: Drug level in basal side of human Caco2 cells assessed as BMS-582949 level incubated at 37 degC for 2 hrs; format: ADME, cell-based; conditions: caco-2, 2 h; outline: as §3
[20] = tested on: Rattus norvegicus; assay: Inhibition of paw swelling in Lewis rat adjuvant arthritis model assessed as reduction in hind paw volume at 3 mg/kg, po bid beginning on day 11 post adjuvant challenge by volume displacement plethysmometry method relative to control; format: functional; conditions: 264 h
Outline: (§4)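 Male Lewis rats given complete Freund's adjuvant on day 1; from day 11 compounds dosed orally BID in 0.5 mL vehicle (prodrug as aqueous suspension in 0.75% Methocel, 0.1% Tween 80; parent in PEG 300). Paw volume measured 3 times per week for rest of study; paw swelling inhibition reported.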

[21] = tested on: Caco-2; assay: Drug level in apical side of human Caco2 cells assessed as BMS-582949 level incubated at 37 degC for 2 hrs; format: ADME, cell-based; conditions: caco-2, 2 h; outline: as §3
[22] = Bioavailability in Sprague-Dawley rat at 10 mg/kg, po after 24 hrs by LC/MS/MS method; format: ADME, organism-based; conditions: in vivo
[23] = tested on: Rattus norvegicus; assay: Inhibition of paw swelling in Lewis rat adjuvant arthritis model assessed as reduction in hind paw volume at 1 mg/kg, po bid beginning on day 11 post adjuvant challenge by volume displacement plethysmometry method relative to control; format: functional; conditions: 264 h; outline: as §4
[24] = Bioavailability in Sprague-Dawley rat at 1 mg/kg, po after 24 hrs by LC/MS/MS method; format: ADME, organism-based; conditions: in vivo
[25] = Bioavailability in cynomolgus monkey at 10 mg/kg, po after 24 hrs by LC/MS/MS method; format: ADME, organism-based, Macaca fascicularis; conditions: in vivo
[26] = AUC (0 to 24 hrs) in Lewis rat adjuvant arthritis model at 3 mg/kg, po bid beginning on day 11 post adjuvant challenge; format: ADME, organism-based; design: dose 3 mg/kg, time < 24 hr, route oral; conditions: in vivo
[27] = AUC in Sprague-Dawley rat at 100 mg/kg, po after 24 hrs by LC/MS/MS method; format: ADME, organism-based; design: time < 24 hr, dose 100 mg/kg, route oral; conditions: in vivo
[28] = AUC in cynomolgus monkey at 10 mg/kg, po after 24 hrs by LC/MS/MS method; format: ADME, organism-based, Macaca fascicularis; design: dose 10 mg/kg, time < 24 hr, route oral; conditions: in vivo
[29] = AUC in Sprague-Dawley rat at 1 mg/kg, po after 24 hrs by LC/MS/MS method; format: ADME, organism-based; design: time < 24 hr, dose 1 mg/kg, route oral; conditions: in vivo
[30] = Solubility in pH 6.5 solution; conditions: buffer
[31] = AUC (0 to 24 hrs) in Lewis rat adjuvant arthritis model at 1 mg/kg, po bid beginning on day 11 post adjuvant challenge; format: ADME, organism-based; design: dose 1 mg/kg, time < 24 hr, route oral; conditions: in vivo
[32] = Cmax in cynomolgus monkey at 10 mg/kg, po after 24 hrs by LC/MS/MS method; format: ADME, organism-based, Macaca fascicularis; design: dose 10 mg/kg, route oral; conditions: in vivo
[33] = Cmax in Sprague-Dawley rat at 100 mg/kg, po after 24 hrs by LC/MS/MS method; format: ADME, organism-based; design: dose 100 mg/kg, route oral; conditions: in vivo
[34] = Solubility in pH 1.2 solution; conditions: buffer

## CCCNC(=O)c1cn2ncnc(N(COP(=O)([O-])O)c3cc(C(=O)NC4CC4)ccc3C)c2c1C.[Na+]
[1]
  half-life: < 0.25 h
[2]
  half-life: 20 h
[3]
  half-life: < 0.25 h

## CCCN(C(=O)OCOC(=O)/C=C/C(=O)O)C(=O)c1cn2ncnc(Nc3cc(C(=O)NC4CC4)ccc3C)c2c1C
[4]
  Stability: Stable
[5]
  Stability: Stable

## CCCN(C(=O)OCOC(=O)Cc1ccc(O)cc1)C(=O)c1cn2ncnc(Nc3cc(C(=O)NC4CC4)ccc3C)c2c1C
[6]
  remaining at 0.5 h, 10 µM: 6.9%
[7]
  remaining at 1 h, 10 µM: 75%
[8]
  remaining at 1 h, 10 µM: 5.8%
[9]
  remaining at 0.5 h, 10 µM: 93%
[10]
  remaining at 0.25 h, 10 µM: 8.2%
[11]
  Drug uptake: Active
[12]
  remaining at 0.25 h, 10 µM: 100%

## CCCN(C(=O)OCOP(=O)(O)O)C(=O)c1cn2ncnc(Nc3cc(C(=O)NC4CC4)ccc3C)c2c1C
[13]
  Stability: Stable
[5]
  Stability: Unstable

## CCCNC(=O)c1cn2ncnc(Nc3cc(C(=O)NC4CC4)ccc3C)c2c1C [BMS-582949]
[14]
  Cmax: 800 nM
[15]
  Cmax: 4300 nM
[16]
  F: 4.3%
[17]
  ED50: 0.88 mg
[18]
  AUC at 24 h: 23 µM·h
[19]
  Drug uptake: Active
[20]
  inhibition in vivo at 3 mg/kg: 35%
[21]
  Drug uptake: Active
[22]
  bioavailability: 31%
[23]
  inhibition in vivo at 1 mg/kg: 27%
[24]
  bioavailability: 55%
[25]
  bioavailability: 16%
[26]
  AUC at 24 h: 25.3 µM·h
[27]
  AUC at 24 h: 3 µM·h
[28]
  AUC at 24 h: 7.6 µM·h
[29]
  AUC at 24 h: 4.2 µM·h
[30]
  solubility: 3 µg/mL (≈ 7.38 µM)
[31]
  AUC at 24 h: 6.7 µM·h
[32]
  Cmax: 1000 nM
[33]
  Cmax: 3000 nM
[34]
  solubility: 280 µg/mL (≈ 689 µM)

## CCCN(COP(=O)(O)O)C(=O)c1cn2ncnc(Nc3cc(C(=O)NC4CC4)ccc3C)c2c1C.CCN(C(C)C)C(C)C
[1]
  half-life: < 0.25 h
[2]
  half-life: 54 h
[3]
  half-life: < 0.25 h

## CCCNC(=O)c1cn2ncnc(Nc3cc(C(=O)N(COP(=O)(O)O)C4CC4)ccc3C)c2c1C.CCN(C(C)C)C(C)C
[1]
  half-life: < 0.25 h
[2]
  half-life: 257 h
[3]
  half-life: < 0.25 h
